p97 ATPase inh = inhibitors of human p97 ATPase; P55072; recombinant p97 ATPase, Kinase-Glo ATP luminescence, 3 h; 220,000 tested, 0.42% active; inhibition, % at 8 µM; in the data active = inhibition above about 15%
Mdm2 ligase inh = blocks human Mdm2 ubiquitin ligase activity | signal enhancement, % at 5 µM | 210,000 tested, 0.11% active | cell-based MDM2 ubiquitination luciferase reporter, 2 h; 0 = plate control, 100 = twice control, blank-subtracted;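 active = signal enhancement of 30% or more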;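 note: luminescence tracks abundance of the self-degrading MDM2-luciferase fusion protein; higher signal means inhibition of MDM2 E3 ligase activity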
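Assay system: stable mammalian line carrying autodegrading MDM2–luciferase fusion reporter; amount: 2000 cells seeded into each well; buffer or medium: DMEM; benchmarks: plate control and blank wells; signal: luciferase luminescence; timing: 2 h compound exposure at 37 °C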
APP 5'UTR act = activates APP 5'UTR luciferase reporter; SH-SY5Y APP 5'UTR luciferase reporter, luminescence; zero percent = DMSO vehicle wells; activation, % at 2 µM; 190,000 tested, 1% active; AID 1276;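 active = activation above a set limit, based on mean plus 3 SD of controls, cut at about 140% in these data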
Wee1 degr inh = blocks degradation of human Wee1 kinase. P30291. HeLa Luc-Wee1K328M stability, luciferase luminescence; 100% = proteasome inhibitor MG132 effect. reporter increase, % at 5 µM. 220,000 tested, 1.2% active. AID 1321;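 active = activation above the mean of all tested compounds plus 3 SD, set per screening run, cut at about 8.8% in these data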;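 note: cells exposed to compound for 20 h before luminescence read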
Target sequence (P30291 whole entry K328M): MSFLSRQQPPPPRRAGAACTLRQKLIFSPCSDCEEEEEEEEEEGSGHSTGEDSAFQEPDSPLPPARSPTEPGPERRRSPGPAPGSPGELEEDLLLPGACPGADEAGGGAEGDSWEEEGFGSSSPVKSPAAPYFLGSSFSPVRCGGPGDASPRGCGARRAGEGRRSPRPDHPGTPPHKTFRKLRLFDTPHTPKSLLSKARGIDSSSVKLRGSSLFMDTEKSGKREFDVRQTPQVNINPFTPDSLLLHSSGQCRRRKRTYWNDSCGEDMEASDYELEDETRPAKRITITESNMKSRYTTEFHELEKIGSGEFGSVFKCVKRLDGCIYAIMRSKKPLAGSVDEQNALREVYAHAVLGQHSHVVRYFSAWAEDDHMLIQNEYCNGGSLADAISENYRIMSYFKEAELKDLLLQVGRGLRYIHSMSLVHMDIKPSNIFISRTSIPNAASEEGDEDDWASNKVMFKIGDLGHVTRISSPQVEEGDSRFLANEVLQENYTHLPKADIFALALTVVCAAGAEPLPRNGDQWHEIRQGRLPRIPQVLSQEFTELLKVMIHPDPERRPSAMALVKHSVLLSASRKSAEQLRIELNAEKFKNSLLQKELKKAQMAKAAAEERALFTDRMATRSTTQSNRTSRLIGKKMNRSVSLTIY
STAT1 act = increases IFN-gamma driven STAT1 reporter signal; NIH 3T3 STAT1-luciferase reporter, luminescence; 100% = IFN-gamma alone, no compound; activation (% of control), % at 5.5 µM; 200,000 tested, 2.6% active; AID 932;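 active = activation above the screen-wide mean activation plus 3 SD, cut at about 130% in these data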
NF-kB neuron act = raises NF-kB expression in human neuronal cells | NF-kB reporter expression; hits give high values | fold change at 12.5 µM | 190,000 tested, 1.6% active; in the data active = fold change above about 3.3
Large screens that a line does not name were inactive. Only some compounds are listed: those with a hit (about 4.6% of all), similar ones and a draw of the others.

CCOC(=O)c1ccc(Oc2cc(C)nc(Cl)n2)cc1	none (no result: APP 5'UTR act, STAT1 act, NF-kB neuron act)
O=C(O)CC(NC(=O)c1cccc([N+](=O)[O-])c1)c1ccc2c(c1)OCO2 (centres undefined)	none
Cc1onc(-c2ccccc2)c1NC(=O)N(CCC#N)Cc1ccccc1	none (no result: APP 5'UTR act, STAT1 act, NF-kB neuron act)
CC(C)CN(C)Cc1c(C(=O)N2CCc3ccccc3C2)nc2ccc(Cl)cn12	NF-kB neuron act 5.1
Nc1nc2ccccc2n1C(=O)c1ccccc1	APP 5'UTR act 161.3
O=C(Nc1ccc(N2CCCC2)cc1)c1ccccc1F	APP 5'UTR act 136.9, STAT1 act 148.9
c1ccc2c(c1)nnn2-c1ncnc2sccc12	STAT1 act 133.5
Cn1cccc1/C=C1\CCc2ccccc2C1=O	APP 5'UTR act 167, NF-kB neuron act 5.9
CC(C)(C)c1nnc(NC(=O)c2cccs2)s1	STAT1 act 134, NF-kB neuron act 3.4
O=C1/C(=C/c2ccco2)CCc2ccccc21	APP 5'UTR act 164
Cc1cc(Br)ccc1SCC(=O)OC/C(O)=C(\C#N)c1nc2ccccc2[nH]1	none (no result: Mdm2 ligase inh, APP 5'UTR act, STAT1 act, NF-kB neuron act)
Nc1nc2ccccc2n1C(=O)c1ccco1	STAT1 act 139.1
COc1cc(C2NC(=O)NC(c3ccccc3)=C2C(C)=O)c(Cl)cc1OCC(=O)O (centres undefined)	APP 5'UTR act 199
CC(CN1CCN(Cc2ccccc2)CC1)OC(=O)c1ccco1 (centres undefined)	none (no result: Mdm2 ligase inh, APP 5'UTR act, STAT1 act, NF-kB neuron act)
Brc1ccccc1-c1nnc(SCc2nc3ccccc3s2)o1	STAT1 act 136
COc1ccc2c(c1)CC/C(=C/c1ccco1)C2=O	APP 5'UTR act 181, STAT1 act 133, NF-kB neuron act 8.1
COc1ccc(OC(C)C(=O)Nc2ccccc2C(F)(F)F)cc1 (centres undefined)	Mdm2 ligase inh 262
Cc1ccc(-c2nc3ccc(Cl)cc3n2OC(C)C(=O)O)cc1 (centres undefined)	STAT1 act 141
O=Cc1cn[nH]c1-c1ccccc1	none
O=C(/C=C/c1cccs1)Nc1nncs1	none (no result: APP 5'UTR act, STAT1 act, NF-kB neuron act)
COc1ccccc1CCc1nnc(CCC(=O)N(C)Cc2cccc3cnccc23)o1	STAT1 act 131
O=C(Nc1ccccc1O)c1ccc(Cl)cc1	NF-kB neuron act 5.7
CCCC(C(=O)NC1CCCC1)N(CC1CCCO1)C(=O)c1snc(C(N)=O)c1N (centres undefined)	none
CCOC(=O)c1ccccc1NC(=O)c1n[nH]c(=O)c2ccccc12	NF-kB neuron act 3.7
CCN(CC(=O)NCc1cccs1)c1ccc(S(=O)(=O)N2CCOCC2)cn1	none
CC(C)(C)c1ccc(OCC(=O)N2CCCCCC2)c(Br)c1	STAT1 act 134
O=C(N/N=C/c1cn(-c2ccccc2)nc1-c1ccc2c(c1)OCCO2)c1ccncc1	STAT1 act 148.2
O=C(/C=C/N1CCOCC1)c1coc2ccccc12	STAT1 act 136
COC(=O)c1c(-c2ccc(F)cc2)csc1NC(=O)c1ccco1	STAT1 act 146
O=C(Nc1ccnc(=O)[nH]1)c1sc2ccccc2c1Cl	none (no result: Mdm2 ligase inh, APP 5'UTR act, STAT1 act, NF-kB neuron act)
Cc1cccc(Cn2nc(-n3cccc3)c3c(C)cc(C)nc32)c1	none
CCOc1ccc2c(c1)sc(=NC(=O)C1CC1)n2C	STAT1 act 150.2
O=C(Cc1ccc(-n2c(=O)c3sccc3n(CC(=O)Nc3ccccc3F)c2=O)cc1)NCc1ccco1	none
c1ccc2c(CNc3ccc(CNc4ncn[nH]4)cc3)cccc2c1	none
CCc1ccc(NC2=NCC(c3ccccc3)S2)cc1 (centres undefined)	STAT1 act 129.5
CCOCCCNc1nc2ccccc2[nH]1	Wee1 degr inh 10
CNC(=O)COC(=O)COc1ccc2c(C)cc(=O)oc2c1	none
C/C(=N\NC(=O)c1nn(C)c(C)c1Br)c1cccc(NC(=O)c2ccoc2C)c1	Wee1 degr inh 9.8, STAT1 act 150
CC(C)OC(=O)CC(=O)CSc1nc2c(cc1C#N)CCCCC2	NF-kB neuron act 4.3
COC(CNC(=O)c1cccc(-n2c(=S)[nH]c3cc(Cl)ccc3c2=O)c1)OC	none
Nc1nnc(SCC(=O)OCC(=O)c2ccccc2Br)s1	none
Cc1cccc(/C=N\Nc2cn[nH]c(=O)c2Cl)c1	none
COC(=O)c1ccc(N=NN2CCCCC2)cc1	APP 5'UTR act 151, STAT1 act 140, NF-kB neuron act 3.3
COc1cccc(CN2CCNC(=O)C2CC(=O)NCCn2ccc3ccccc32)c1OC (centres undefined)	none
Cc1sc2ncn(Cc3ccccc3F)c(=O)c2c1C	none
Cc1cc(C)n2nc(-c3cccnc3)nc2n1	none
